Assay results reported in ChEMBL document CHEMBL4334441, “Exploitation of Antibiotic Resistance as a Novel Drug Target: Development of a β-Lactamase-Activated Antibacterial Prodrug” (J Med Chem, 2019).
Values after ≈ are worked out from the molar mass of the structure shown. Active and inactive are the calls of the source. No cut-off for these calls is given here.

Tests used:
[1] = Selectivity ratio of MIC for ciprofloxacin-susceptible Escherichia coli CFT073 harboring pSU18 to MIC for ciprofloxacin-susceptible Escherichia coli DH5[alpha]; type: ADME
[2] = Prodrug activation in Escherichia coli CFT073 harboring CTX-M-1 assessed as bacterial CTX-M-1-mediated compound hydrolysis incubated for 1 hr by 1H-NMR analysis; conditions: bacteria
In short: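 Whole-cell hydrolysis used E. coli CFT073 carrying pSU18 encoding CTX-M-1. The read-out was percentage of compound hydrolysed after 60 min.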

Escherichia coli [3] = assay: Growth inhibition of Escherichia coli CFT073 harboring pSU18 and CTX-M-1 incubated for 18 hrs by broth microdilution method; conditions: CFT073, 18 h
Escherichia coli [4] = assay: Growth inhibition of ciprofloxacin-susceptible Escherichia coli DH5[alpha] incubated for 18 hrs by broth microdilution method; type: organism-based; conditions: in vivo
In short: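 MIC determination against E. coli DH5α, either lacking β-lactamase or expressing the ESBL TEM-116. The MIC is the minimal concentration that inhibits bacterial growth.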

Escherichia coli [5] = assay: Growth inhibition of Escherichia coli DH5[alpha] expressing ESBL TEM-116 incubated for 18 hrs by broth microdilution method; type: functional
Escherichia coli [6] = assay: Growth inhibition of ciprofloxacin-susceptible Escherichia coli CFT073 harboring pSU18 incubated for 18 hrs by broth microdilution method; type: organism-based; conditions: in vivo
In short: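 MIC determination in E. coli CFT073, either wild type or carrying pSU18 (empty pEMP, or encoding CTX-M, NDM-1 or KPC). Dose–response growth curves were run, and each point is the mean ± SEM of n = 3. The MIC is the minimal concentration that inhibits bacterial growth.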

[7] = Drug metabolism in CTX-M-1-deficient Escherichia coli DH5[alpha] assessed as compound hydrolysis at 100 uM incubated for 60 mins by 1H-NMR spectra analysis; type: ADME; conditions: CTX-M-1-deficient Escherichia coli DH5alpha cells, read-out: Drug metabolism
[8] = Prodrug activation in Escherichia coli DH5[alpha] expressing beta-lactamase CTX-M-1 assessed as bacterial CTX-M-1-mediated compound hydrolysis at 100 uM incubated for 60 mins by 1H-NMR spectra analysis; conditions: bacteria
[9] = Prodrug activation in Escherichia coli DH5[alpha] expressing TEM-116 assessed as bacterial TEM-116 mediated compound hydrolysis at 100 uM incubated for 90 mins by 1H-NMR spectra analysis; conditions: bacteria, 1.5 h
[10] = Drug metabolism in TEM-116-deficient Escherichia coli DH5[alpha] assessed as compound hydrolysis at 100 uM incubated for 90 mins by 1H-NMR spectra analysis; type: ADME; conditions: TEM-116-deficient Escherichia coli DH5alpha cells, read-out: Drug degradation
[11] = Prodrug activation in Escherichia coli DH5[alpha] expressing TEM-116 assessed as bacterial TEM-116 mediated compound hydrolysis at 50 uM incubated for 60 mins by 1H-NMR spectra analysis; conditions: bacteria
[12] = target: DNA gyrase (Escherichia coli) (UniProt P0AES6+P0AES4); conditions: 1 uM
Enterococcus faecalis [13] = assay: Effect on growth of Enterococcus faecalis GW01 incubated for 18 hrs by broth microdilution method; type: organism-based; conditions: in vivo
Enterococcus faecalis [14] = assay: Effect on growth of Enterococcus faecalis ATCC 29212 incubated for 18 hrs by broth microdilution method; type: organism-based; conditions: in vivo

inhibition [12] | Structure (SMILES) | Selectivity ratio [1] | Drug metabolism [2] [%] | MIC (Escherichia coli [3]) [µM] | MIC (Escherichia coli [4]) [µM] | MIC (Escherichia coli [5]) [µM] | MIC (Escherichia coli [6]) | metabolised at 1 h, 100 µM [7] [%] | Drug metabolism [8] [%] | Drug metabolism [9] [%] | metabolised at 1.5 h, 100 µM [10] [%] | Drug metabolism [11] [%] | Activity (Enterococcus faecalis [13]) | Activity (Enterococcus faecalis [14])
– | CC(=O)OCC1=C(C(=O)O)N2C(=O)[C@@H](NC(=O)Cc3cccc(C)c3)[C@H]2SC1 | <= 2 | 16 | > 400 | 200 (≈ 80.9 µg/mL) | 400 (≈ 162 µg/mL) | 200 µM (≈ 80.9 µg/mL) | – | – | – | – | – | – | –
– | CC(=O)OCC1=C(C(=O)O)N2C(=O)[C@@H](NC(=O)Cc3ccc(-c4ccccc4)cc3)[C@H]2SC1 | <= 2 | 4 | > 400 | > 800 | > 800 | > 400 µM | 0 | 100 | 69 | 14 | – | – | –
– | CC(=O)OCC1=C(C(=O)O)N2C(=O)[C@@H](NC(=O)Cc3ccccc3)[C@H]2SC1 [CEFALORAM] | <= 2 | 17 | > 400 | 50 (≈ 19.5 µg/mL) | 100 (≈ 39 µg/mL) | 50 µM (≈ 19.5 µg/mL) | – | – | – | – | – | – | –
– | CC(=O)OCC1=C(C(=O)O)N2C(=O)[C@@H](NC(=O)c3ccc(C)cc3)[C@H]2SC1 | <= 2 | 3 | > 400 | > 400 | > 400 | > 400 µM | – | – | – | – | – | – | –
– | CC(=O)OCC1=C(C(=O)O)N2C(=O)[C@@H](NC(=O)c3ccc([N+](=O)[O-])cc3)[C@H]2SC1 | – | – | – | > 400 | > 400 | – | – | – | – | – | – | – | –
– | CC(=O)N[C@@H]1C(=O)N2C(C(=O)O)=C(COC(C)=O)CS[C@H]12 | <= 2 | 67 | > 400 | 200 (≈ 62.9 µg/mL) | – | 400 µM (≈ 126 µg/mL) | – | – | – | – | – | – | –
– | CC(=O)OCC1=C(C(=O)O)N2C(=O)[C@@H](NC(=O)Cc3cccs3)[C@H]2SC1 [CEPHALOTHIN] | <= 2 | 68 | > 400 | 12.5 (≈ 4.96 µg/mL) | 100 (≈ 39.6 µg/mL) | 25 µM (≈ 9.91 µg/mL) | 0 | 100 | – | – | 61 | – | –
– | CC(=O)OCC1=C(C(=O)O)N2C(=O)[C@@H](NC(=O)Cc3ccsc3)[C@H]2SC1 | <= 2 | 32 | > 400 | 50 (≈ 19.8 µg/mL) | 200 (≈ 79.3 µg/mL) | 50 µM (≈ 19.8 µg/mL) | – | – | – | – | – | – | –
– | CC(=O)OCC1=C(C(=O)O)N2C(=O)[C@@H](NC(=O)Cc3cc(Br)cs3)[C@H]2SC1 | <= 2 | – | > 400 | 50 (≈ 23.8 µg/mL) | 200 (≈ 95.1 µg/mL) | 50 µM (≈ 23.8 µg/mL) | – | – | – | – | – | – | –
– | COc1ccc(C(=O)N[C@@H]2C(=O)N3C(C(=O)O)=C(COC(C)=O)CS[C@H]23)cc1 | <= 2 | 3 | > 400 | > 800 | > 800 | > 400 µM | – | – | – | – | – | – | –
– | CC(=O)OCC1=C(C(=O)O)N2C(=O)[C@@H](NC(=O)C3CCCCC3)[C@H]2SC1 | – | – | – | > 400 | > 400 | – | – | – | – | – | – | – | –
– | CCCC(=O)N[C@@H]1C(=O)N2C(C(=O)O)=C(COC(C)=O)CS[C@H]12 | <= 2 | 25 | > 400 | 100 (≈ 34.2 µg/mL) | 400 (≈ 137 µg/mL) | 200 µM (≈ 68.5 µg/mL) | – | – | – | – | – | – | –
– | CC(=O)OCC1=C(C(=O)O)N2C(=O)[C@@H](NC(=O)[C@H](C)c3ccccc3)[C@H]2SC1 | <= 2 | – | > 400 | 400 (≈ 162 µg/mL) | > 800 | > 400 µM | – | – | – | – | – | – | –
– | CC(=O)OCC1=C(C(=O)O)N2C(=O)[C@@H](NC(=O)Cc3cccc(Oc4ccccc4)c3)[C@H]2SC1 | <= 2 | – | > 400 | > 800 | > 800 | >= 400 uM | – | – | – | – | – | – | –
– | CC(=O)OCC1=C(C(=O)O)N2C(=O)[C@@H](NC(=O)c3ccccc3)[C@H]2SC1 | <= 2 | 26 | > 400 | > 400 | > 400 | > 400 µM | – | – | – | – | – | – | –
– | CCCCCC(=O)N[C@@H]1C(=O)N2C(C(=O)O)=C(COC(C)=O)CS[C@H]12 | <= 2 | 7 | > 400 | 200 (≈ 74.1 µg/mL) | > 800 | 100 µM (≈ 37 µg/mL) | – | – | – | – | – | – | –
– | CC(=O)OCC1=C(C(=O)O)N2C(=O)[C@@H](NC(=O)Cc3ccc(F)cc3)[C@H]2SC1 | <= 2 | 18 | > 400 | 100 (≈ 40.8 µg/mL) | 200 (≈ 81.7 µg/mL) | 100 µM (≈ 40.8 µg/mL) | – | – | – | – | – | – | –
– | CC(=O)OCC1=C(C(=O)O)N2C(=O)[C@@H](NC(=O)Cc3ccc(Cl)cc3)[C@H]2SC1 | <= 2 | 14 | > 400 | 100 (≈ 42.5 µg/mL) | 400 (≈ 170 µg/mL) | 100 µM (≈ 42.5 µg/mL) | – | – | – | – | – | – | –
– | CC(=O)OCC1=C(C(=O)O)N2C(=O)[C@@H](NC(=O)Cc3ccc(Br)cc3)[C@H]2SC1 | <= 2 | 9 | > 400 | 200 (≈ 93.9 µg/mL) | 800 (≈ 375 µg/mL) | 100 µM (≈ 46.9 µg/mL) | – | – | – | – | – | – | –
– | CC(=O)OCC1=C(C(=O)O)N2C(=O)[C@@H](NC(=O)c3ccco3)[C@H]2SC1 | <= 2 | 64 | > 400 | > 400 | > 400 | > 400 µM | – | – | – | – | – | – | –
Active | O=C(O)c1cn(C2CC2)c2cc(N3CCNCC3)c(F)cc2c1=O [CIPROFLOXACIN] | – | – | – | – | – | – | – | – | – | – | – | Toxic | Toxic
– | CC(=O)OCC1=C(C(=O)O)N2C(=O)[C@@H](NC(=O)Cc3ccc(C)cc3)[C@H]2SC1 | <= 2 | 7 | > 400 | 100 (≈ 40.4 µg/mL) | 400 (≈ 162 µg/mL) | 100 µM (≈ 40.4 µg/mL) | – | – | – | – | – | – | –
– | CC(=O)OCC1=C(C(=O)O)N2C(=O)[C@@H](NC(=O)Cc3ccc(Oc4ccccc4)cc3)[C@H]2SC1 | <= 2 | 4 | > 400 | > 800 | > 800 | > 400 µM | 0 | 94 | 54 | 13 | – | – | –
